Source: ChEMBL document CHEMBL3593224, “Design, synthesis and biological evaluation of a novel series of peripheral-selective noradrenaline reuptake inhibitor” (Bioorg Med Chem, 2015)
Active and inactive are the calls of the source. No cut-off for these calls is given here.

Legend:
[1] = target: Sodium-dependent noradrenaline transporter (Homo sapiens, UniProt P23975); test: Inhibition of human NET expressed in CHOK1 cells incubated for 45 mins by [3H]-norepinephrine uptake assay; type: cell-based, CHO-K1
How it was run: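 Human NET stably expressed in CHO cells (Ham/F12, 10% FBS), seeded 3 × 10^5 cells/mL, overnight culture. In HEPES-buffered salt/glucose buffer with 0.5% BSA, compound then [3H]-norepinephrine (diluted to 200 nM before addition) added; uptake 45 min, two PBS washes, scintillation counting. 10 µM desipramine taken as 100% inhibition; IC50 and 95% confidence interval from n=2.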

CYP2D6 = CYP2D6 (Homo sapiens, UniProt P10635); test: Inhibition of CYP2D6 (unknown origin) at 10 uM; type: ADME
Homo sapiens [2] = organism: Homo sapiens; test: Selectivity index, ratio of IC50 for human DAT to IC50 for human NET
How it was run: (§1)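 Ratio of IC50s from two [3H]-uptake assays in CHO cells stably expressing human DAT or NET, seeded overnight in HEPES-buffered saline with glucose and 0.5% BSA. Radioligand added from 200 nM dilutions. DAT: [3H]-dopamine plus cold dopamine (10 µM dilution), 60 min. NET: [3H]-norepinephrine, 45 min. Washed, scintillation counted; IC50 with 95% CI, n=2.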

Homo sapiens [3] = organism: Homo sapiens; test: Selectivity index, ratio of IC50 for human SERT to IC50 for human NET
How it was run: as §1, with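 “(SERT or” for “stably expressing”, “NET expressing),” for “DAT or NET,”, “SERT: [3H]-5-hydroxytryptamine, 20” for “DAT: [3H]-dopamine plus cold dopamine (10 µM dilution), 60”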

[4] = target: Sodium-dependent dopamine transporter (Homo sapiens, UniProt Q01959); test: Inhibition of human DAT expressed in CHOK1 cells incubated for 60 mins by [3H]-dopamine uptake assay; type: cell-based, CHO-K1
How it was run: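 CHO cells stably expressing human DAT, grown in Ham/F12 with 10% FBS, seeded 3 × 10^5 cells/mL and cultured overnight. Compound added in buffer (NaCl, KCl, KH2PO4, MgSO4, 10 mM HEPES, CaCl2, glucose, 0.5% BSA), then [3H]-dopamine (200 nM stock, with 10 µM cold dopamine stock); 60 min uptake, PBS wash, scintillation count. 100 µM nomifensine as 100% inhibition; IC50 with 95% CI, n=2.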

[5] = target: Sodium-dependent serotonin transporter (Homo sapiens, UniProt P31645); test: Inhibition of human SERT expressed in CHOK1 cells incubated for 20 mins by [3H]-5-hydroxytryptamine uptake assay; type: cell-based, CHO-K1
How it was run: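 CHO cells stably expressing human SERT, cultured in Ham/F12 plus 10% FBS, plated 3 × 10^5 cells/mL overnight. Buffer: 126 mM NaCl, 10 mM HEPES, glucose, 0.5% BSA; compound added at 10× then diluted, followed by [3H]-5-HT (200 nM stock). After 20 min, buffer removed, cells washed twice with PBS, radioactivity counted; IC50 and 95% CI from two experiments.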

Rattus norvegicus [6] = test: Increase in urethral resistance in rat assessed as increase in leak point pressure at 1 to 10 mg/kg, sc measured 30 mins post dose by Evans blue dye based assay; type: functional, organism-based; settings: Urethra
Rattus norvegicus [7] = test: In-vivo occupancy at NET in Sprague-Dawley rat brain cortex at 3 mg/kg, iv by [3H]-nisoxetine […] assay; type: functional
How it was run: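 Female Sprague-Dawley rats under urethane anaesthesia (i.p.) got compound i.v. The left cortex was removed 20 min later and homogenised in Tris-Cl pH 7.5/NaCl/KCl buffer. Membranes at 4 mg/mL protein were incubated 1 h at room temperature with [3H]-nisoxetine (25 nmol/L solution), with desipramine for nonspecific binding. Filtered on GF/B; occupancy taken against vehicle specific binding (100%).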

hERG (KCNH2) = hERG (KCNH2) (Homo sapiens, UniProt Q12809); test: Inhibition of human ERG at 10 uM
Rattus norvegicus [8] = test: Increase in urethral resistance in rat assessed as increase in leak point pressure at 0.3 to 3 mg/kg, iv measured 30 mins post dose by Evans blue dye based assay; type: functional, organism-based; settings: Urethra

Chain of Sodium-dependent serotonin transporter (P31645 whole entry): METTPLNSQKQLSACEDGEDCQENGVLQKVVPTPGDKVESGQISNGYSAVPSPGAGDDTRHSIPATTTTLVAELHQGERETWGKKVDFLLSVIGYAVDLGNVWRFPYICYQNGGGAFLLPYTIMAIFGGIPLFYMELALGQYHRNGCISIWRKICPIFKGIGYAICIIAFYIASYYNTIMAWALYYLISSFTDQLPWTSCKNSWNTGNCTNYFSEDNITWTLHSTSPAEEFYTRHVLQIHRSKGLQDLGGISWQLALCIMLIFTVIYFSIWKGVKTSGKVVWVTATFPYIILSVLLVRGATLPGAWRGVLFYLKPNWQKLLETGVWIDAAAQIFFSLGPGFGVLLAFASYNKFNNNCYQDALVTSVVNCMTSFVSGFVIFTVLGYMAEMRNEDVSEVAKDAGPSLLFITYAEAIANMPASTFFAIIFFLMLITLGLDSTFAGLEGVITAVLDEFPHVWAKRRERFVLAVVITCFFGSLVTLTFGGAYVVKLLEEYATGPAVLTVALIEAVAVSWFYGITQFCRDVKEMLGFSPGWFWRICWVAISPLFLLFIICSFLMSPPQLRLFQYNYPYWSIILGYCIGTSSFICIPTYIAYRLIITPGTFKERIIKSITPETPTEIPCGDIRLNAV
Chain of Sodium-dependent noradrenaline transporter (P23975 whole entry): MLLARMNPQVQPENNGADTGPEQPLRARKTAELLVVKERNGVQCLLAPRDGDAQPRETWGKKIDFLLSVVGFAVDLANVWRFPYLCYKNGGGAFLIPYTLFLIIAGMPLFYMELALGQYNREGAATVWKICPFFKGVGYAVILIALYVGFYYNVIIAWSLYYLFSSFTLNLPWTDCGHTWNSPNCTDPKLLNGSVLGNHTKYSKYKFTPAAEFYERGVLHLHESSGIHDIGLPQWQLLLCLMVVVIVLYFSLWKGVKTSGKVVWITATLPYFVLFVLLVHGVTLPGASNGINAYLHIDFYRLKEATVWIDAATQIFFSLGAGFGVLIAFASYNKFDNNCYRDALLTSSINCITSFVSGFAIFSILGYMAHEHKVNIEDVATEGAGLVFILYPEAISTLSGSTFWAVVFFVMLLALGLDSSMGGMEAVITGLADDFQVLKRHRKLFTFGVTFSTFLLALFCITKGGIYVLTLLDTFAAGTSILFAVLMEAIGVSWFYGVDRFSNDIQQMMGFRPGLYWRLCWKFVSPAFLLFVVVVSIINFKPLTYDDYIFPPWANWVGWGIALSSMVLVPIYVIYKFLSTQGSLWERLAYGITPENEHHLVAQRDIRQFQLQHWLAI
Chain of Sodium-dependent dopamine transporter (Q01959 whole entry): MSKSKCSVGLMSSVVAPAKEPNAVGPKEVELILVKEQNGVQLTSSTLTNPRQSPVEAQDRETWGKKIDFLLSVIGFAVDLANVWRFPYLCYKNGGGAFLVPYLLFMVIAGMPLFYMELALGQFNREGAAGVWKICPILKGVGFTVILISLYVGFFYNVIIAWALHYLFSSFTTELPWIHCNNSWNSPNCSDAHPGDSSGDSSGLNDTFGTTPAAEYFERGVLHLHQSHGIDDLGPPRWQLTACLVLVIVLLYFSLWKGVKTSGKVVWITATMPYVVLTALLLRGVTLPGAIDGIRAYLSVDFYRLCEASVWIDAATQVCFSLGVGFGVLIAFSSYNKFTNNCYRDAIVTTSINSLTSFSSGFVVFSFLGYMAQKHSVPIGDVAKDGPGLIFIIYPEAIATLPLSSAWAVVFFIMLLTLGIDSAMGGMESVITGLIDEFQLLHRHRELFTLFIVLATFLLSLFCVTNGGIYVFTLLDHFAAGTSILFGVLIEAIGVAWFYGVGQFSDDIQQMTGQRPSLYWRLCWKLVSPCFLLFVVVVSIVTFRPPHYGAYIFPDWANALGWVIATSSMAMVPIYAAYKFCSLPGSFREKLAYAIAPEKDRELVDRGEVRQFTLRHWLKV
Chain of CYP2D6 (P10635 whole entry): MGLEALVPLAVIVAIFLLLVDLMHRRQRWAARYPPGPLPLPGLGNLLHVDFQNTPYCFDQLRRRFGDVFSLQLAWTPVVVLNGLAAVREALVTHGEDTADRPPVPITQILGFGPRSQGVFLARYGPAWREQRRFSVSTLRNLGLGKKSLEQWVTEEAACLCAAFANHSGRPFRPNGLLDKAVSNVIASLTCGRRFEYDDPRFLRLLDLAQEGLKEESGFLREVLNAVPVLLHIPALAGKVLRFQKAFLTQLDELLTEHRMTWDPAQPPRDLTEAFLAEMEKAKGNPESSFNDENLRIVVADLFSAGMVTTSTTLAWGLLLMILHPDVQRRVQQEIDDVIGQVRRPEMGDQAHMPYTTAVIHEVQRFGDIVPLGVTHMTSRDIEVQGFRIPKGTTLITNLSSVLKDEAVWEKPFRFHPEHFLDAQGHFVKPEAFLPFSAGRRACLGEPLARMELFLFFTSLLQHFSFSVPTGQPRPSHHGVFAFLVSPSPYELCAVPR
Chain of hERG (KCNH2) (Q12809 whole entry): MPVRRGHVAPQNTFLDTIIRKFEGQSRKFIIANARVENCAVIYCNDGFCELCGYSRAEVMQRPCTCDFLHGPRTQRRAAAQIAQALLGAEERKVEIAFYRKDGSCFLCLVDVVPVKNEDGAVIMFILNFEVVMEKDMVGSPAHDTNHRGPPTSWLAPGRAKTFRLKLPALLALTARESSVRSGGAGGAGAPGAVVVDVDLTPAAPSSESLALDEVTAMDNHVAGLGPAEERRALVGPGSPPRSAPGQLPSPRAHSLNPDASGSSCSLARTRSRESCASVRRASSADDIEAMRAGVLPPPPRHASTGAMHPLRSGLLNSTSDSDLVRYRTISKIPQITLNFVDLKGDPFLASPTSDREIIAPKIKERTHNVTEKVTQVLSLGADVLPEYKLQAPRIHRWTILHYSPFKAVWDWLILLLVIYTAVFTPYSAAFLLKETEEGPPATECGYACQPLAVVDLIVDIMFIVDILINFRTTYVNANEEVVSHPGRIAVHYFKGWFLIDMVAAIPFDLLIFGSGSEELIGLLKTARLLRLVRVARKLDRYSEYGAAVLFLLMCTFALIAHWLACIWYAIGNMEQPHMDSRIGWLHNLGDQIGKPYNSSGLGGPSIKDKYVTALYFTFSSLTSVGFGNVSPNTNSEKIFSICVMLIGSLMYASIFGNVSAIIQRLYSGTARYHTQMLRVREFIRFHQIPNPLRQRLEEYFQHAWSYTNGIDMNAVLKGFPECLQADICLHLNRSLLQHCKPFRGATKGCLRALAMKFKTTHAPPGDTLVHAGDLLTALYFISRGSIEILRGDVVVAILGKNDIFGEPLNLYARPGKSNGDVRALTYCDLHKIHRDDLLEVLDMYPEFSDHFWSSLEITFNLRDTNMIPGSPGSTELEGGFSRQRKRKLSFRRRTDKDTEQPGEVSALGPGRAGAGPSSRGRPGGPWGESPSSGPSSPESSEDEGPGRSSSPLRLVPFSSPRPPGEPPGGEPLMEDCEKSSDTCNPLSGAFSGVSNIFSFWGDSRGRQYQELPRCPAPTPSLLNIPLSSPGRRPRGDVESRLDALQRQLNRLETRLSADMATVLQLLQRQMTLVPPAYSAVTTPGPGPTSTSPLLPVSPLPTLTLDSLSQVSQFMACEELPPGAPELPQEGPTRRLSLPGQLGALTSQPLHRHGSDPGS

Compound `OC[C@H]1CNCCO[C@@H]1c1ccc(Cl)c(Cl)c1` has an IC50 [1] of 5.8 nM, an inhibition at 10 µM (CYP2D6) of 45% and a Ratio IC50 (Homo sapiens [2]) of 230. The Ratio IC50 (Homo sapiens [3]) was 6.1, the IC50 [4] was 1400 nM and the IC50 [5] was 36 nM.

For `OC[C@@]1(c2ccc(Cl)c(Cl)c2)CCNCCO1`, the IC50 [1] was 5.6 nM, the inhibition at 10 µM (CYP2D6) was 23% and the Ratio IC50 (Homo sapiens [2]) was over 1800. For the same compound, the Ratio IC50 (Homo sapiens [3]) was 35, the IC50 [4] was over 10000 nM and the IC50 [5] was 200 nM.

`NC(=O)[C@@H]1CNCCO[C@H]1c1ccc(Cl)c(Cl)c1` was tested, and the IC50 [1] was 52 nM, the Ratio IC50 (Homo sapiens [2]) was over 190 and the Ratio IC50 (Homo sapiens [3]) was 15. The IC50 [4] was over 10000 nM and the IC50 [5] was 780 nM.

`CCOc1ccccc1O[C@@H](c1ccccc1)[C@@H]1CNCCO1` was tested, and the Activity (Rattus norvegicus [6]) was “Active”.

For `OC[C@@H]1CNCCO[C@@H]1c1ccc(Cl)c(Cl)c1`, the IC50 [1] was 8.5 nM, the inhibition at 10 µM (CYP2D6) was 58% and the Ratio IC50 (Homo sapiens [2]) was over 120. The Ratio IC50 (Homo sapiens [3]) was 1.3, the IC50 [4] was over 1000 nM and the IC50 [5] was 11 nM.

In the case of `OC[C@H]1CNCCO[C@H]1c1ccc(Cl)c(Cl)c1`, the IC50 [1] is reported as 6 nM, the inhibition at 10 µM (CYP2D6) is reported as 47% and the Ratio IC50 (Homo sapiens [2]) is reported as over 170. The Ratio IC50 (Homo sapiens [3]) was 20, the IC50 [4] was over 1000 nM and the IC50 [5] was 120 nM.

`OCC1(c2ccc(Cl)c(Cl)c2)CCNCCO1` (racemic) gave an IC50 [1] of 17 nM, an inhibition at 10 µM (CYP2D6) of 19% and a Ratio IC50 (Homo sapiens [2]) of over 590. It also gave a Ratio IC50 (Homo sapiens [3]) of 12, an IC50 [4] of over 10000 nM and an IC50 [5] of 200 nM.

`CC(=O)NC[C@@H]1CNCCO[C@H]1c1ccc(Cl)c(F)c1.Cl` showed an IC50 [1] of 2.3 nM, a Ratio IC50 (Homo sapiens [2]) of over 440 and a Ratio IC50 (Homo sapiens [3]) of over 440. For the same compound, the IC50 [4] was over 1000 nM, the Occ (Rattus norvegicus [7]) was -2.8% and the IC50 [5] was over 1000 nM.

`Cl.OC[C@@H]1CNCCO[C@H]1c1ccc(Cl)c(Cl)c1` gave an IC50 [1] of 2 nM, an inhibition at 10 µM (CYP2D6) of 34% and a Ratio IC50 (Homo sapiens [2]) of 1800. It also gave a Ratio IC50 (Homo sapiens [3]) of 50, an IC50 [4] of 3100 nM and an Occ (Rattus norvegicus [7]) of 68%. The IC50 [5] was 97 nM.

`CC(=O)NC[C@@H]1CNCCO[C@H]1c1ccc(Cl)c(Cl)c1.O=C(O)/C=C/C(=O)O` showed an inhibition at 10 µM (hERG (KCNH2)) of 15%, an IC50 [1] of 0.33 nM and a Ratio IC50 (Homo sapiens [2]) of 4400. For the same compound, the Ratio IC50 (Homo sapiens [3]) was 450, the IC50 [4] was 1500 nM and the Occ (Rattus norvegicus [7]) was -14%. For the same compound, the Activity (Rattus norvegicus [8]) was “Dose-dependent effect” and the IC50 [5] was 150 nM.

Work on `CC(=O)NC[C@@H]1CNCCO[C@H]1c1ccc(Cl)c(C)c1` yielded an IC50 [1] of 3.3 nM, a Ratio IC50 (Homo sapiens [2]) of over 300 and a Ratio IC50 (Homo sapiens [3]) of 150. It also gave an IC50 [4] of over 1000 nM and an IC50 [5] of 480 nM.

Work on `CN(C)C(=O)[C@@H]1CNCCO[C@H]1c1ccc(Cl)c(Cl)c1.Cl` yielded an IC50 [1] of 0.77 nM, a Ratio IC50 (Homo sapiens [2]) of 91 and a Ratio IC50 (Homo sapiens [3]) of 460. The IC50 [4] was 70 nM, the Occ (Rattus norvegicus [7]) was 68% and the IC50 [5] was 350 nM.

Compound `OCC1(c2ccc(Cl)c(Cl)c2)CCCNCC1` (racemic) has an IC50 [1] of 2.1 nM, an inhibition at 10 µM (CYP2D6) of 44% and a Ratio IC50 (Homo sapiens [2]) of over 480. For the same compound, the Ratio IC50 (Homo sapiens [3]) was 17, the IC50 [4] was over 1000 nM and the IC50 [5] was 35 nM.

`OC[C@]1(c2ccc(Cl)c(Cl)c2)CCNCCO1` gave an IC50 [1] of 700 nM, an inhibition at 10 µM (CYP2D6) of 21% and a Ratio IC50 (Homo sapiens [2]) of over 14. It also gave a Ratio IC50 (Homo sapiens [3]) of 0.47, an IC50 [4] of over 10000 nM and an IC50 [5] of 330 nM.

Compound `CC(=O)NC[C@@H]1CNCCO[C@H]1c1ccc(F)c(Cl)c1.O=C(O)/C=C/C(=O)O` has an IC50 [1] of 13 nM, a Ratio IC50 (Homo sapiens [2]) of over 76 and a Ratio IC50 (Homo sapiens [3]) of over 76. The IC50 [4] was over 1000 nM, the Occ (Rattus norvegicus [7]) was 1.7% and the IC50 [5] was over 1000 nM.

For `CC(=O)NCC[C@@H]1CNCCO[C@H]1c1ccc(Cl)c(Cl)c1`, the IC50 [1] was 5.8 nM, the Ratio IC50 (Homo sapiens [2]) was over 170 and the Ratio IC50 (Homo sapiens [3]) was 35. The IC50 [4] was over 1000 nM and the IC50 [5] was 200 nM.

In the case of `CNC(=O)[C@@H]1CNCCO[C@H]1c1ccc(Cl)c(Cl)c1`, the IC50 [1] is reported as 12 nM, the Ratio IC50 (Homo sapiens [2]) is reported as over 83 and the Ratio IC50 (Homo sapiens [3]) is reported as over 83. It also gave an IC50 [4] of over 1000 nM and an IC50 [5] of over 1000 nM.

In the case of `CC(=O)NC[C@@H]1CNCCO[C@H]1c1ccc(C)c(Cl)c1`, the IC50 [1] is reported as 3.4 nM, the Ratio IC50 (Homo sapiens [2]) is reported as over 300 and the Ratio IC50 (Homo sapiens [3]) is reported as 200. The IC50 [4] was over 1000 nM and the IC50 [5] was 680 nM.
